Measured values from different studies.
Target: Mu-type opioid receptor (OPRM1, Homo sapiens, UniProt P35372)

SMILES	assay	setting	quantity	value
Cc1cc(O)cc(C)c1C[C@H](N)C(=O)N1Cc2ccccc2C[C@H]1C(=O)NCC(=O)NC(c1ccccc1)c1ccccc1	ligand displacement, radioligand	cell membranes	Ki	1.71 nM
CCCCCCCCC[C@@H]1CC(=O)NCC(=O)N[C@H](Cc2ccc(O)cc2)C(=O)NCC(=O)N[C@@H](Cc2ccccc2)C(=O)O1	ligand displacement, radioligand	–	IC50	16 µM
Clc1ccc(CSc2nnc(-c3ccccn3)n2Cc2ccco2)cc1Cl	β-arrestin recruitment, agonist, imaging	–	EC50	> 32000 nM
Oc1ccc2c3c1O[C@H]1c4ncc(-c5ccccc5)cc4C[C@@]4(OCCCc5cccnc5)[C@@H](C2)N(CC2CC2)CC[C@]314	cell-free assay	–	Ki	3.96 nM
CCCCC/C=C\C/C=C\C/C=C\CCCCC(=O)O	ligand displacement, radioligand	cell membranes	Ki	22700 nM
c1ccc([C@]2(CCN[C@H]3CCOc4ccccc43)CCOC3(CCCC3)C2)nc1	cAMP, agonist, luciferase	–	EC50	1.6 nM
CC(NCCc1ccc(O)cc1)C(O)c1ccc(O)cc1 (stereo not shown)	ligand displacement	–	IC50	9.18 µM
Cc1cc(O)cc(C)c1C[C@H](N)C(=O)N1Cc2ccccc2C[C@@H]1C(=O)NCC(=O)NCc1ccccc1	ligand displacement, radioligand	cell membranes	Ki	0.068 nM
COc1cc(-c2cnc3c(c2)C[C@@]2(OCCCc4ccccc4)[C@H]4Cc5ccc(O)c6c5[C@@]2(CCN4CC2CC2)[C@H]3O6)ccn1	cell-free assay	–	Ki	< 10 nM
Cc1cc(O)cc(C)c1C[C@H](N)C(=O)N1Cc2ccccc2C[C@H]1C(=O)NCC(=O)NCc1ccc(N)cc1	ligand displacement, radioligand	cell membranes	Ki	34 nM
CC(CCc1ccccc1)NC(C)C(O)c1ccc(O)cc1 (stereo not shown)	ligand displacement, radioligand	–	IC50	9.95 µM
CC(=O)Nc1ccccc1-c1cnc2c(c1)C[C@@]1(OCCCc3ccccc3)[C@H]3Cc4ccc(O)c5c4[C@@]1(CCN3CC1CC1)[C@H]2O5	cell-free assay	–	Ki	141 nM
Oc1cccc([C@@]23CCC[C@@H](C2)N(CCc2ccccc2)C[C@H]3O)c1 (relative stereo)	cell-free assay	–	Ki	~5 nM
